Reference: ChEMBL document CHEMBL3822375, “Preclinical Characterization of 3β-(N-Acetyl l-cysteine methyl ester)-2aβ,3-dihydrogaliellalactone (GPA512), a Prodrug of a Direct STAT3 Inhibitor for the Treatment of Prostate Cancer” (J Med Chem, 2016)
The source made the active and inactive calls. The rule behind the calls is not given here.

Legend:
[1] = Chemical stability of the compound in phosphate buffer saline assessed as half life at 10 uM at pH 7.4 by LC-MS/MS analysis; format: physicochemical; conditions: phosphate buffered saline
Summary of the method: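 Compound diluted from DMSO (or methanol) stock to 10 µM, 2% solvent final, n=2. Matrix was 0.1 M PBS pH 7.4, or […] HCl with 2 mg/mL NaCl adjusted to pH 1.2. Mixed on a shaker; sampled at nominal 5, 15, 30 and 60 min plus T=0. LC-MS/MS with internal standard; % remaining relative to T=0. Formation of parent also monitored.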

Plasma = assay: Half life in dog plasma assessed as formation of galiellalactone at 5 uM by LC-MS/MS analysis; format: ADME, cell-free, Canis lupus familiaris
Summary of the method: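 Plasma of each species incubated at 37 °C with compound at 5 µM initial, 1% DMSO, n=2. Simvastatin and eucatropine run as controls. Aliquots taken at 0, 5, 15, 30 and 60 min and quenched with acetonitrile containing internal standard, then analysed by LC-MS/MS.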

Mus musculus [2] = assay: Cmax in mouse plasma assessed as galiellalactone level at 40 mg/kg, po by LC-MS/MS analysis; format: ADME, organism-based; parameters: dose 40 mg/kg, route oral; conditions: in vivo
Summary of the method: (§1)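 Single dose to mice; oral, iv or ip as listed, in 5% DMSO/50 mM citrate buffer pH 4.0 (dosing solutions 0.5, 2 or 5 mg/mL). Oral dosing at 20 mL/kg. Terminal blood under barbiturate anaesthesia at eight time-points to 8 h, n=3 mice per time-point, EDTA plasma. Acetonitrile precipitation with internal standard, LC-MS/MS against plasma calibration lines. Non-compartmental analysis on mean data, trapezoidal AUC.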

Mus musculus [3] = assay: AUC (0 to infinity) in mouse plasma at 40 mg/kg, po by LC-MS/MS analysis; format: ADME, organism-based; parameters: dose 40 mg/kg, route oral, time infinity; conditions: in vivo; summary of the method: as §1
Mus musculus [4] = assay: Cmax in mouse plasma assessed as galiellalactone level at 100 mg/kg, po by LC-MS/MS analysis; format: ADME, organism-based; parameters: dose 100 mg/kg, route oral; conditions: in vivo; summary of the method: as §1
Mus musculus [5] = assay: Apparent half life in mouse plasma assessed as galiellalactone level at 100 mg/kg, po by LC-MS/MS analysis; format: ADME, organism-based; conditions: in vivo; summary of the method: as §1
Hepatocyte [6] = assay: Prodrug conversion in mouse hepatocytes assessed as formation of 3-beta-(N-Acetyl-L-cysteine)-2a-beta,3-dihydrogaliellalactone after 2 hrs by UPLC-MS analysis; format: ADME, cell-based
Summary of the method: (§2)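 Cryopreserved mouse hepatocytes incubated with an initial 10 µM test item (DMSO stock) in Celsis InVitro HI medium, pH 7.4, 37 °C. Cell viability checked by Trypan blue. Sampled at 0 and 120 min and stopped with an equal volume of acetonitrile. Analysed by UPLC/Q-TOF-MS.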

DU-145 [7] = assay: Antitumor activity against human DU145 cells xenografted in NMRI mouse assessed as reduction of tumor growth rate at 40 mg/kg, po administered 5 times per week for 4 weeks measured on day 26 and day 29 relative to vehicle-treated control; format: functional, organism-based
Summary of the method: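 NMRI-nude male mice given 1.5 million DU145 cells s.c. in the flank. After four weeks, split into two groups of ten. Oral gavage with compound at 40 mg/kg or vehicle (50 mM citrate pH 4.0, 2% DMSO), daily five times per week for four weeks. Caliper measurement twice weekly; volume = width × length × height × 0.52.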

DU-145 [8] = assay: Induction of apoptosis in human DU145 cells xenografted in NMRI nude mouse assessed as increase in cleaved caspase3 level at 40 mg/kg, po administered 5 times per week for 4 weeks by immunohistochemical analysis; format: functional, organism-based
Summary of the method: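 DU145 cells (1.5 million) inoculated subcutaneously in the flank of NMRI-nude male mice. After four weeks, 10 mice per group were dosed orally by feeding needle with 40 mg/kg or vehicle (50 mM citrate buffer pH 4.0, 2% DMSO), five days a week for four weeks. Tumours were fixed in formaldehyde and stained for cleaved caspase-3. Positive cells were counted as the mean per view over five 10x views per section.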

Mus musculus [9] = assay: Toxicity in CD1 mouse assessed as change in body weight at 200 mg/kg, administered as single dose through oral gavage measured on day 4 (reference value: 34.68 +/- 4.71 g); format: organism-based; conditions: in vivo
Mus musculus [10] = assay: Toxicity in CD1 mouse assessed as change in body weight at 200 mg/kg, administered as single dose through oral gavage measured on day 8 (reference value: 32.28 +/- 4.42 g); format: organism-based; conditions: in vivo
Mus musculus [11] = assay: Toxicity in CD1 mouse assessed as change in body weight at 400 mg/kg, administered as single dose through oral gavage measured on day 1 (reference value: 33.5 +/- 4.34 g); format: organism-based; conditions: in vivo
Mus musculus [12] = assay: Tmax in mouse plasma assessed as galiellalactone level at 10 mg/kg, po by LC-MS/MS analysis; format: ADME, organism-based; conditions: in vivo
Mus musculus [13] = assay: Apparent half life in mouse plasma assessed as galiellalactone level at 10 mg/kg, po by LC-MS/MS analysis; format: ADME, organism-based; conditions: in vivo; summary of the method: as §1
Mus musculus [14] = assay: AUC (0 to t) in mouse plasma assessed as galiellalactone level at 10 mg/kg, po by LC-MS/MS analysis; format: ADME, organism-based; conditions: in vivo; summary of the method: as §1
Hepatocyte [15] = assay: Prodrug conversion in mouse hepatocytes assessed as galiellalactone formation of after 2 hrs by UPLC-MS analysis; format: ADME, cell-based; summary of the method: as §2
Mus musculus [16] = assay: Toxicity in NMRI mouse xenografted with human DU145 cells assessed as mouse survival at 40 mg/kg, po administered 5 times per week for 4 weeks measured on day 26 and day 29; format: organism-based, DU-145; conditions: in vivo, 672 h
Summary of the method: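 Male NMRI-nude mice, 20 in total, were given 1.5 million DU145 cells subcutaneously in the flank. After 4 weeks they were split into two groups of 10. Each group was gavaged with 40 mg/kg or with vehicle (50 mM citrate buffer pH 4.0, 2% DMSO) daily, 5 times per week for 4 weeks. Body weight, behaviour, side effects and survival were monitored, and tumours were measured twice weekly by caliper.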

Mus musculus [17] = assay: Toxicity in CD1 mouse assessed as effect on clinical signs at 40 to 400 mg/kg, administered as single dose through oral gavage; format: organism-based; conditions: in vivo
Summary of the method: (§3)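 Male CD1 mice, 7 weeks old, 5 per group, given one oral gavage dose of 40, 200 or 400 mg/kg in 50 mM citrate buffer, pH 4.0, 5% DMSO, alongside a vehicle control group. Clinical signs, clinical pathology and histopathology were assessed, with the study ending on day 8.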

Mus musculus [18] = assay: Toxicity in CD1 mouse assessed as effect on clinical pathological parameters at 40 to 400 mg/kg, administered as single dose through oral gavage; format: organism-based; conditions: in vivo; summary of the method: as §3
Mus musculus [19] = assay: Toxicity in CD1 mouse assessed as effect on histopathological parameters at 40 to 400 mg/kg, administered as single dose through oral gavage; format: organism-based; conditions: in vivo; summary of the method: as §3

COC(=O)[C@H](CS[C@H]1C2C(=O)O[C@@H]3CC[C@H](C[C@@H]1C)[C@]23O)NC(C)=O (stereo not given in full) showed a half-life at 10 µM [1] greater than 2.5 h, a t1/2 (Plasma) of less than 5 min and a Cmax (Mus musculus [2]) of 3733 ng/mL. For the same compound, the AUC (Mus musculus [3]) was 215 µg/mL/min, the Cmax (Mus musculus [4]) was 7478 ng/mL and the “t1/2(app)” value (Mus musculus [5]) was 3 h. The Drug metabolism (Hepatocyte [6]) was “metabolite_detected”, the inhibition (DU-145 [7]) was “Active” and the Activity (DU-145 [8]) was “Active”. For the same compound, the Activity (Mus musculus [9]) was 35.3 g, the Activity (Mus musculus [10]) was 33.02 g and the Activity (Mus musculus [11]) was 33.16 g. For the same compound, the Tmax (Mus musculus [12]) was 0.25 h, the “t1/2(app)” value (Mus musculus [13]) was 1.53 h and the AUCt (Mus musculus [14]) was 117 µg/mL/min. The Drug metabolism (Hepatocyte [15]) was “metabolite_detected”, the Activity (Mus musculus [16]) was “Non-toxic” and the Activity (Mus musculus [17]) was “Non-toxic”. The Activity (Mus musculus [18]) was “Non-toxic” and the Activity (Mus musculus [19]) was “Non-toxic”.
